Source: PubChem
In the library only some 3.4% were active in any assay of this set; here they are far more common.
ANO1 block: TMEM16A chloride channel inhibitors, primary screen, cell-based, HTS; AID 588511, 2011; HEK293 TMEM16A/YFP iodide influx fluorescence, ionomycin; Anoctamin-1 (Mus musculus), Q8BHY3; normalized B-score (activity score, 25-100; higher = stronger inhibition) at 10 µM; 310,000 compounds, 1.2% hits;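 active = ratio plate-corrected score three or more library SD toward inhibition, starting fluorescence score within five deviations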;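 note: score derived from kinetic fluorescence span divided by baseline fluorescence per well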
MC4R antagonist: MC4R antagonists of cAMP signaling, primary screen, cell-based, TR-FRET, antagonist arm of biased-ligand search | MC4R-expressing cells, MTII-stimulated cAMP, LANCE TR-FRET | 360,000 compounds, 0.48% hits | Melanocortin receptor 4 (Homo sapiens), P32245 | AID 540295, 2011 | inhibition, % at 6.5 µM;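 active = inhibition above its plate's cutoff, the mean of tested wells on that plate plus 3 SD, cut at about 29% in these data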;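 note: 0% = Melanotan II alone and 100% = Melanotan II plus saturating MCL0020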
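material = U2OS cells stably expressing human melanocortin 4 receptor (MC4R) | also added = Melanotan II challenge | dosing = single nominal compound dose of 6.5 µM | detection = TR-FRET with Eu-cAMP and labeled anti-cAMP, 671 nm | replication = singlicate | timing = compound 30 min, challenge 1 h, detection 1 h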
TMEM16A act: TMEM16A chloride channel activators or potentiators, primary screen, cell-based, HTS; Anoctamin-1 (Mus musculus), Q8BHY3; HEK293 TMEM16A/YFP-H148Q/I152L, iodide quench fluorescence; hits give low values; B-score at 10 µM; 340,000 compounds, 0.3% hits; AID 623877, 2012;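 active = fluorescence-ratio B-score plate-corrected deviation score at least 3 library SD below zero, with starting fluorescence score within 5 deviations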;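 note: channel opened by trigger with iodide after compound preincubation; score built on the fluorescence ratio of max minus min over baseline; more negative score means more quench and so TMEM16A activation or potentiation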
MC4R barr agon: MC4R agonists recruiting beta-arrestin, primary screen, cell-based, luminescence, agonist arm of biased-ligand search; Melanocortin receptor 4 (Homo sapiens), P32245; U2OS MC4R beta-arrestin complementation; percent of melanotan II response, DMSO zero; activation, % at 8.9 µM; 360,000 compounds, 0.98% hits;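 active = activation above a per-plate cutoff, the mean activation of sample wells on that plate plus 3 SD, cut at about 8% in these data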
beta cell repl: inducers of MIN6 beta-cell proliferation, primary screen, ATP luminescence, uHTS | MIN6 cells proliferation, ATPlite luminescence, 48 h; cells starved in 0.2% serum; 100% = growth in 10% serum | proliferation, % at 10 µM | 330,000 compounds, 0.29% hits;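 active = compounds whose signal lies at least 3.5 SD above the mean of all wells on their plate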;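 note: 0% = DMSO-treated cells in low-serum medium and 100% = 10% serum control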
HTR2A ag: mouse Htr2a agonists via beta-arrestin recruitment, primary screen, cell-based, luminescence; 5-hydroxytryptamine receptor 2A (Mus musculus), P35363; CHO-K1 mHTR2A beta-arrestin complementation; percent of 30 µM serotonin response; activation, % at 7.6 µM; 360,000 compounds, 0.66% hits; AID 624169, 2012;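 active = activation above a run cutoff, the mean activation of all tested compounds plus 3 SD, cut at about 14% in these data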;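 note: 0% = plate median of compound wells and 100% = 30 µM serotonin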
Target sequence (P35363 whole entry, looked up): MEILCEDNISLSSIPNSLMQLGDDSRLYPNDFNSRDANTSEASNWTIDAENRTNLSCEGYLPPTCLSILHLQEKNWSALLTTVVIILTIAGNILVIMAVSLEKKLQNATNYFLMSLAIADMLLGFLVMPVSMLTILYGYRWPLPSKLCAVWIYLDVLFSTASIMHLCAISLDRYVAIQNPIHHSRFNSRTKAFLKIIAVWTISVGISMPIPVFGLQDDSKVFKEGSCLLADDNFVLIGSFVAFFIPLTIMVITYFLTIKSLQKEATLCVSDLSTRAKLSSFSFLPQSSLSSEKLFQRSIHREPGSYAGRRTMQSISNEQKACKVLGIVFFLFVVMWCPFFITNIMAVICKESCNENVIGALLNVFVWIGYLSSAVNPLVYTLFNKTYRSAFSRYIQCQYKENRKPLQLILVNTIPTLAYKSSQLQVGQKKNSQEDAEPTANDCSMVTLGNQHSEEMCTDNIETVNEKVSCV
* = called active by the depositor; i = inactive; . = not tested or not shown.

SMILES | ANO1 block | MC4R antagonist | TMEM16A act | MC4R barr agon | beta cell repl | HTR2A ag
CCOc1ccc(NC(=O)Cn2nnc3c(cnn3-c3ccc(F)cc3)c2=O)cc1 | i | 14 | i | -4 | 0 | 0
CCN(CC)S(=O)(=O)c1cc(C)ccc1NC(=S)Nc1cccnc1 | 25* | -2 | i | -1 | -2 | -1
CCS(=O)(=O)N1CCC(C(=O)Nc2cc(C)ccc2O)CC1 | i | 0 | i | -1 | -2 | -1
CCCc1nc(NCC2CCCO2)c2nnn(Cc3ccccc3)c2n1 (stereo unspecified) | i | 18 | -4.9* | 2 | -1 | 5
Cc1ccc(S(=O)(=O)NC2=NCN(CCOC(=O)c3ccccc3)CN2)cc1 | i | 12 | i | 1 | 2 | -2
CC(=O)Nc1cc(C(F)(F)F)ccc1Oc1cccc(Br)c1 | i | 7 | i | 2 | -5 | -2
CC(=O)Oc1cc2c(C(=O)NCc3ccncc3)c(C)oc2c2ccccc12 | i | 3 | -21* | -1 | -4 | 6
O=C(C1CCCN(c2ncnc3c2nc2n3CCCCC2)C1)N1CCN(c2ccc(Cl)cc2)CC1 (stereo unspecified) | i | 25 | i | -1 | -7 | 5
C[C@H](CO)N1C[C@H](C)[C@@H](CN(C)CC2CCOCC2)Oc2cc(C#Cc3ccccc3F)ccc2S1(=O)=O | . | -1 | . | -1 | . | -4
CCCCCCc1cc2cc(S(=O)(=O)c3ccc(F)c(Cl)c3)c(=O)oc2cc1O | i | 4 | i | 8.8* | 0 | 8
CC(C)N(C(=S)Nc1cccc(C(F)(F)F)c1)C(C)c1ccccn1 (stereo unspecified) | 100* | 7 | i | -1 | 1 | 6
Cc1c(C(=O)Nc2cccnc2Cl)oc2ccccc12 | i | 1 | i | 11* | -3 | 2
CCCCN1C(=O)C(=O)NC[C@H]1Cc1cccc2ccccc12 | . | . | . | . | . | 3
CCOc1ccc(OCC)c(NC(=O)C2CCN(c3cnccn3)CC2)c1 | i | -2 | i | -1 | 1 | -4
COc1ccc(C)cc1S(=O)(=O)Nc1ccc(F)cc1 | i | 5 | i | -3 | -1 | -1
OCCN1CCN(C2Cc3cc(Cl)ccc3Sc3ccc(Cl)cc32)CC1 (stereo unspecified) (tested in a mixture with another compound) | i | 2 | i | 9.3* | -5 | -10
COc1ccc(OC)c2sc(N(CCN(C)C)C(=O)/C=C/c3cccs3)nc12 | i | 2 | -32* | 0 | -8 | 1
S=C(NC1CCCCC1)N1CCN(Cc2ccccc2)CC1 | i | 0 | i | -2 | -3 | 2
Cc1cc2nc(C)n(CCCNC(=O)Nc3ccc(C#N)cc3)c2cc1C | i | 0 | i | -1 | 0 | 44*
COc1ccccc1CNc1cc(CSc2ccc(Cl)cc2)nc(C)n1 | 25* | -4 | i | -3 | -2 | -8
OC[C@@H]1CN(Cc2ccc(-c3ccccc3)cc2)C[C@H](n2cnc3c(NCc4ccc(F)cc4)ncnc32)O1 | . | 14 | . | 3 | . | 11
Cc1cc(-n2c(SCC(=O)Nc3ccc(Br)cc3)nc3n[nH]c(C)c3c2=N)ccc1Cl | i | 16 | i | 19* | -4 | -3
COCC(=O)N/N=C/c1ccc(Sc2nc3ccccc3s2)o1 | i | -4 | i | -2 | -5 | -7
O=C(Nc1ccccc1)Nc1ccc(Cl)c([N+](=O)[O-])c1 | 100* | -3 | i | -2 | -5 | -3
O=C(N/N=C/c1nn(-c2ccccc2)cc1-c1ccc(Cl)cc1)c1ccncc1 | 25* | . | . | . | -6 | .
SMILES | ANO1 block | MC4R antagonist | TMEM16A act | MC4R barr agon | beta cell repl | HTR2A ag
CN(C)CCNc1ncnc2c1ncn2[C@H]1CN(Cc2ccc(Cl)cc2)C[C@@H](CO)O1 | . | 17 | . | -2 | . | 0
COc1ccc(N2CCN(C(=O)c3ccc(-c4nc5ccccc5s4)o3)CC2)cc1 | . | 2 | -28* | 0 | -2 | 1
O=[N+]([O-])c1cc(Cl)ccc1Sc1cccc2cccnc12 | i | 5 | i | 8.8* | 3 | 4
CC(C)(C)c1ccc(OCc2cnc(Cl)s2)cc1 | i | 27 | i | 9.3* | 0 | 4
O=C(CNC(=O)C1CC(=O)N(c2cccc3ccccc23)C1)Nc1ccccc1Br (stereo unspecified) | . | 12 | i | 1 | -2 | 0
O=C(CCNC(=O)C1CCN(S(=O)(=O)c2ccccc2)CC1)NCc1ccncc1 | i | 0 | -28* | -3 | -3 | -9
CN(C(=O)COC(=O)c1cnc(Cl)c(Cl)c1)C1CCS(=O)(=O)C1 (stereo unspecified) | i | 11 | i | -1 | 2 | -1
Cc1ccccc1CC(=O)N1CCN(S(=O)(=O)c2ccc(Cl)s2)CC1 | . | 4 | i | 1 | 5 | 1
COc1ccc(-c2cc(CNc3nc(NC(C)C)nc4cc(-c5ccccc5)sc34)on2)cc1 | . | 2 | . | -2 | . | -6
O=C(O)CSc1ncnc2sc(-c3ccccc3)cc12 | i | 9 | i | 0 | 3 | -2
COc1ccc(C(NC(=O)c2cc(OC)ccc2OC)c2ccccc2)cc1 (stereo unspecified) | i | 2 | i | 1 | -4 | -5
COc1ccc(-c2cc(N)n(S(=O)(=O)c3c(F)c(F)c(F)c(F)c3F)n2)cc1OC | 100* | -45 | i | -2 | -5 | -1
CCOC(=O)C[C@@H]1OC[C@H](C)N1S(=O)(=O)c1ccc(C)cc1 | . | . | . | . | . | 0
O=C(Nc1ccc(Cl)cc1Cl)c1cccc(N2C(=O)C=CC2=O)c1 | i | 57* | i | -1 | -6 | 1
CC1(C(=O)NCC(F)(F)F)CCN1C(=O)Cc1ccc(-c2ccccc2)cc1 (stereo unspecified) | . | 3 | . | -1 | . | -3
O=C(Nc1cccc(C(F)(F)F)c1)Nc1nnc([C@@H]2C[C@H](O)[C@@H](CO)O2)s1 | . | 7 | . | -1 | . | -3
